Measurements: paper PMC4383763 (Journal of clinical pharmacology, 2013)

Key:
[1] = assumed for the prediction, no reference given; cited from earlier work
[2] = tested on: APAP-induced liver injury in mice; details: cited from earlier work; for effect of drug vehicles on APAP-induced liver injury: mouse model
[3] = Plasma propylene glycol concentration by GC-FID after APAP preparation; type: in vivo, human
How it was run: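 Crossover in volunteers given tablet or liquid APAP formulations (liquid contains 5% v/v PG), 15 mg/kg orally after a 1 h fast, on separate visits. Blood held refrigerated ≤24 h, then plasma separated by centrifugation and stored at -80 °C. PG was measured by GC-FID, first in 0–120 min samples from three subjects, then in all 30 min samples. LOD 5.0 mg/dL.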

CYP2E1 = details: cited from earlier work
Cultured hepatocytes = details: in the presence of PG; cited from earlier work
[4] = subjects who received 2 months of cimetidine; cited from earlier work

In the case of `CC(O)CO` (stereo not drawn) [PG, propylene glycol], the “volume of distribution of PG” value [1] is given as 0.58 L/kg, the “hepatocellular damage following a toxic APAP dose” value ([2]; mice pretreated with the substance) is given as “reduced hepatocellular damage” and the “effect of drug vehicles on APAP-induced liver injury” value (“effect of drug vehicles” below) [2] is given as “protective”. The “maximum PG concentration in plasma” value ([3]; 30-minute samples after liquid preparation) was 9.1 mg/dL, the “PG detected in 30-minute samples” value ([3]; following ingestion of the liquid preparation, limit of detection 5.0 mg/dL) was 9 out of 15 and the “PG detected in samples” value ([3]; solid group, limit of detection 5.0 mg/dL) was “none”. For the same molecule, the “type of CYP2E1 inhibition” value (CYP2E1) was “competitive inhibitor” and the “susceptibility of cultured hepatocytes to APAP-induced necrosis” value (Cultured hepatocytes) was “less susceptible”.

For `CN/C(=N/CCSCc1nc[nH]c1C)NC#N` [cimetidine], the “urinary APAP-mercapturate following therapeutic APAP dosing” value [4] is given as “decreased”.

For `CN(C)C=O` [dimethylformamide], the “effect of drug vehicles” value [2] is listed as “protective”.

In the case of `C[S+](C)[O-]` [dimethylsulfoxide], the “effect of drug vehicles” value [2] is listed as “protective”.

For `CCO` [ethanol], the “effect of drug vehicles” value [2] is given as “protective”.
